Data reported in ChEMBL document CHEMBL1122693, “Biological activity and a modified synthesis of 8-amino-3-beta-D-ribofuranosyl-1,2,4-triazolo[4,3-a]pyrazine, an isomer of formycin” (1984).
In brackets after ≈: the same amount, converted by molar mass. Several values for one entry are separate records, joined by “and”; a condition that tells them apart may be missing. Equal entries are not always repeated.

How the values were obtained:
[1] = Coronary vasoactivity as molar potency ratio (MPR), the quotient of ED50 of adenosine by that of the test nucleoside; type: functional
Procedure, shortened: (§1)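 Dogs anesthetized with morphine-thiamylal-fluothane. MPR is ED50 of adenosine divided by ED50 of test nucleoside. Dog-to-dog variation in MPR about ±10%.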

Vaccinia virus = assay: Compound was tested for antiviral activity against vaccinia virus in primary rabbit kidney cells; type: functional; settings: Orthopoxvirus vaccinia
Measles morbillivirus = assay: Compound was tested for antiviral activity against measles virus in vero cells; type: functional
Procedure, shortened: (§2)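 Inhibition of virus-induced cytopathogenicity, scored as minimum inhibitory concentration (µg/mL) in the host cell monolayers listed: HSV-1 (KOS) and HSV-2 (G) in primary rabbit kidney cells; measles, reovirus type 1, parainfluenza type 3, Coxsackie B4 and Sindbis in Vero cells; Coxsackie and polio in HeLa cells. Minimum cytotoxic concentration taken as microscopically detectable alteration of normal cell morphology; highest concentration tested 400 µg/mL.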

Coxsackievirus B4 [2] = assay: Compound was tested for antiviral activity (minimum inhibition concentration) in HeLa cells coxsackie virus type 4; type: functional; settings: Enterovirus B; procedure, shortened: as §2
[3] = system: Mammalian orthoreovirus 1; assay: Compound was tested for antiviral activity (minimum inhibition concentration) in Vero cells reovirus type 1; type: functional; procedure, shortened: as §2
Poliovirus 1 = assay: Compound was tested for antiviral activity (minimum inhibition concentration) in HeLa cells polio virus type 1; type: functional; settings: Enterovirus C
[4] = system: Vesicular stomatitis virus; assay: Compound was tested for antiviral activity against vesicular stomatitis virus in primary rabbit kidney cells; type: functional
Coxsackievirus B4 [5] = assay: Compound was tested for antiviral activity (minimum inhibition concentration) in Vero cells coxsackie virus type B4; type: functional; settings: Enterovirus B; procedure, shortened: as §2
Human alphaherpesvirus 1 = assay: Compound was tested for antiviral activity against herpes simplex virus-1(KOS) in primary rabbit kidney cells; type: functional; procedure, shortened: as §2
[6] = system: Vesicular stomatitis virus; assay: Compound was tested for antiviral activity (minimum inhibition concentration) in HeLa cells vesicular stomatitis virus (VSV); type: functional
Human respirovirus 3 = assay: Compound was tested for antiviral activity (minimum inhibition concentration) in Vero cells parainfluenza virus type 3; type: functional; procedure, shortened: as §2
Human alphaherpesvirus 2 = assay: Compound was tested for antiviral activity against herpes simplex virus-2(G) in primary rabbit kidney cells; type: functional; procedure, shortened: as §2
Sindbis virus = assay: Compound was tested for antiviral activity (minimum inhibition concentration) in Vero cells sindbis virus; type: functional; procedure, shortened: as §2
L1210 [7] = assay: Effect of compound on the incorporation of nucleic acid precursor into L1210 cells (cpm x 10e-3),precursors used along with compound were [14C]uridine; type: functional, Mus musculus
Procedure, shortened: (§3)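 L1210 suspension cultures in RPMI 1640 with 10% horse serum, at 37 °C, preincubated 90 min with or without test compound at 1 mM. 14C-precursor (cytidine, uridine, adenosine or thymidine) then added to 0.04 µCi/mL final and incubated a further 30 min. Cells pelleted and Schmidt-Thannhauser fractionation gave acid-soluble, RNA and DNA fractions, counted by scintillation. Duplicate flasks; results as cpm ×10^-3 and % of control.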

L1210 [8] = assay: Effect of compound on the incorporation of nucleic acid precursor into L1210 cells (cpm x 10e-3), precursors used along with compound were [14C]-Adenosine; type: functional, Mus musculus; procedure, shortened: as §3
[9] = Coronary vasoactivity (molar potency ratio (MPR), the quotient of ED50 of adenosine by that of the test nucleoside)Dog to dog variations in MPR are about +/-10%; type: functional; procedure, shortened: as §1
L1210 [10] = assay: Effect of compound on the incorporation of nucleic acid precursor into L1210 cells (cpm x 10e-3),precursors used along with compound were [14C]cytidine; type: functional, Mus musculus; procedure, shortened: as §3
L1210 [11] = assay: Effect of compound on the incorporation of nucleic acid precursor into L1210 cells (cpm x 10e-3), precursors used along with compound were [14C]cytidine; type: functional, Mus musculus; procedure, shortened: as §3

Compound | MPR [1] | MIC (Vaccinia virus) | MIC (Measles morbillivirus) | MIC (Coxsackievirus B4 [2]) | MIC [3] | MIC (Poliovirus 1) | MIC [4] | MIC (Coxsackievirus B4 [5]) | MIC (Human alphaherpesvirus 1) | MIC [6] | MIC (Human respirovirus 3) | MIC (Human alphaherpesvirus 2) | MIC (Sindbis virus) | Fraction (L1210 [7]) | RNA fraction (L1210 [8]) | MPR [9] | Total uptake (L1210 [10]) | Total uptake (L1210 [11])
Nc1ncnc2c1nnn2[C@@H]1O[C@H](CO)[C@@H](O)[C@H]1O | 0.042 |  |  |  |  |  |  |  |  |  |  |  |  |  |  |  |  | 
Nc1nccc2c1ncn2[C@@H]1O[C@H](CO)[C@@H](O)[C@H]1O |  | 7 µg/mL (≈ 26.3 µM) | 40 µg/mL (≈ 150 µM) | 40 µg/mL (≈ 150 µM) | 4 µg/mL (≈ 15 µM) | 40 µg/mL (≈ 150 µM) | 7 µg/mL (≈ 26.3 µM) | 4 µg/mL (≈ 15 µM) | 40 µg/mL (≈ 150 µM) | 10 µg/mL (≈ 37.6 µM) | 2 µg/mL (≈ 7.51 µM) | 10 µg/mL (≈ 37.6 µM) | 40 µg/mL (≈ 150 µM) |  |  |  |  | 
Nc1ncnc2c([C@@H]3O[C@H](CO)[C@@H](O)[C@H]3O)[nH]nc12 [FORMYCIN] | 0.043 | 4 µg/mL (≈ 15 µM) | ≥ 40 µg/mL | ≥ 200 µg/mL | ≥ 40 µg/mL | 10 µg/mL (≈ 37.4 µM) | 2 µg/mL (≈ 7.48 µM) | ≥ 40 µg/mL | 4 µg/mL (≈ 15 µM) | 10 µg/mL (≈ 37.4 µM) | ≥ 40 µg/mL | 4 µg/mL (≈ 15 µM) | ≥ 40 µg/mL |  |  |  |  | 
NC(=O)c1ncn([C@@H]2O[C@H](CO)[C@@H](O)[C@H]2O)n1 [RIBAVIRIN] |  | 20 µg/mL (≈ 81.9 µM) | 20 µg/mL (≈ 81.9 µM) | 20 µg/mL (≈ 81.9 µM) | 100 µg/mL (≈ 409 µM) | 10 µg/mL (≈ 40.9 µM) | 20 µg/mL (≈ 81.9 µM) | 200 µg/mL (≈ 819 µM) | > 400 µg/mL | 20 µg/mL (≈ 81.9 µM) | 10 µg/mL (≈ 40.9 µM) | > 400 µg/mL | 40 µg/mL (≈ 164 µM) |  |  |  |  | 
Nc1ncnc2c1ccn2[C@@H]1O[C@H](CO)[C@@H](O)[C@H]1O | 0.071 |  |  |  |  |  |  |  |  |  |  |  |  |  |  |  |  | 
Nc1nccn2c([C@@H]3O[C@H](CO)[C@@H](O)[C@H]3O)nnc12 |  | 100 µg/mL (≈ 374 µM) | 200 µg/mL (≈ 748 µM) | > 400 µg/mL | 200 µg/mL (≈ 748 µM) | > 400 µg/mL | 100 µg/mL (≈ 374 µM) | 200 µg/mL (≈ 748 µM) | > 400 µg/mL | 150 µg/mL (≈ 561 µM) | 100 µg/mL (≈ 374 µM) | 200 µg/mL (≈ 748 µM) | 300 µg/mL (≈ 1120 µM) | 24 | 24 and 19.8 | 0.0015 | 50.4 | 128.8 and 161.7
Nc1nnnc2c1ncn2[C@@H]1O[C@H](CO)[C@@H](O)[C@H]1O | 0.15 |  |  |  |  |  |  |  |  |  |  |  |  |  |  |  |  | 
